The source of these data is the RNAGym collection of RNA variant scans (doi:10.1126/science.aae0568).

Variants at the floor of the assay were thinned out. Where only a bound is given, the exact number is not on record here.

Sequences and labels used below:
B1: tRNA (parent)
chain: GUUCCGUUGGCGUAAUGGUAACGCGUCUCCCUCCUAAGGAGAAGACUGCGGGUUCGAGUCCCGUACGGAACG

In this series the parent is B1. Nature of the series: yeast fitness relative to wild type (ratio to wild type); higher = fitter; tRNA-Arg(CCU), competitive growth, 37 C, YPD. In a few lines:
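Start and end populations of a pooled competition were compared by 100-nucleotide paired-end sequencing of gene amplicons. The Saccharomyces cerevisiae strains carried tRNA-Arg(CCU) gene variants at the native genomic locus, synthesised with a 3% per-site mutation rate at 69 sites, and competed in YPD at 37°C for 24 hours in six parallel replicates. Darwinian fitness relative to wild type was based on the change in genotype frequencies. Genotypes required ≥ 100 starting reads, and estimates < 0.5 were set to 0.5.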
As to G12C C61A C62A, the yeast fitness is at most 0.5.

For G12C C61G C62U, the yeast fitness was 0.605.

Consider G12C A20U C33U A37U A57U, for which the yeast fitness is at most 0.5.

Consider G12C A37U G38A C55G, for which the yeast fitness is at most 0.5.

Turning to G12C A15C U19A C34U C49G A69U, the yeast fitness is at most 0.5.

In the case of G12C C62G A65C, the yeast fitness is at most 0.5.

G12A C46U: the yeast fitness came to 0.9.

For G12C C62U, the yeast fitness stood at 0.776.

Take G12C A14C A15G A37C: the yeast fitness turned out to be 0.606.

As to G12C A14C, the yeast fitness turned out to be 0.731.

Take G12C C22U U54C A65U: the yeast fitness worked out at 0.531.

G12A G44A C66U: the yeast fitness is 0.697.

On to G12A U26C G58A, for which the yeast fitness stood at 0.675.

On to G12C A15G G44C A57U, for which the yeast fitness amounted to 0.69.

Take G12A G17A: the yeast fitness turned out to be 0.881.

Take G12A G23C C30G A37U C62U A65U: the yeast fitness was at most 0.5.

Regarding G12A U32A C46A C66U, the yeast fitness was at most 0.5.

Take G12C A15C U19A C34U C49A G67A: the yeast fitness turned out to be 0.547.

For the variant G12C C22U C27A C49U, the yeast fitness is at most 0.5.

As to G12C A40G G50C C62U, the yeast fitness was 0.756.

As for G12A U26C C62U, the yeast fitness is 0.579.

Consider G12A G58U A70G, for which the yeast fitness stood at 0.538.

For G12A C55U C66G, the yeast fitness amounted to 0.569.

G12A G23C C49A A57C: the yeast fitness is at most 0.5.

G12A U28G A36G: the yeast fitness was at most 0.5.

In the case of G12C A20C A36G, the yeast fitness came to 0.581.

Take G12C C24G U53C C60G: the yeast fitness was at most 0.5.

In the case of G12A C55A G67A A70G, the yeast fitness is at most 0.5.

On to G12A G23C G25A U59A G63A, for which the yeast fitness was at most 0.5.

As to G12A G17C C66U, the yeast fitness is at most 0.5.

Take G12A G39C G67A: the yeast fitness was at most 0.5.

On to G12C G17A C46G, for which the yeast fitness amounted to 0.584.

For G12C C62U A70U, the yeast fitness was 0.606.

As for G12C C22G, the yeast fitness is 1.03.

Take G12C C22U: the yeast fitness came out at 0.955.

Take G12A G39C C66U: the yeast fitness was 0.572.

As to G12A G17A U26A A40U, the yeast fitness was at most 0.5.

In the case of G12A U13A G41C A45C, the yeast fitness came to 0.546.

As to G12A G17A A21C C29U, the yeast fitness is at most 0.5.

Consider G12A G38A, for which the yeast fitness was found to be 0.728.

Take G12C C61U C66G: the yeast fitness is at most 0.5.

On to G12C A20U C24U G51A G68C, for which the yeast fitness was at most 0.5.

For the variant G12A G58A, the yeast fitness came out at 0.924.

As to G12C G17A C49U U59C, the yeast fitness was at most 0.5.

On to G12C A21C, for which the yeast fitness was 0.638.

Take G12C C24U A42U C46A C55U C61G A69C: the yeast fitness was at most 0.5.

On to G12C C31U, for which the yeast fitness was 0.876.

For the variant G12C C31A, the yeast fitness amounted to 0.774.

For G12C C31G, the yeast fitness was determined as 0.818.

With G12A G25A G48A, the yeast fitness came out at 0.66.

Turning to G12A G51A A65G, the yeast fitness was at most 0.5.

As for G12C A21G U26C C31U, the yeast fitness was at most 0.5.

With G12C G25A A45C, the yeast fitness amounted to 0.543.

As to G12C C30G A42U, the yeast fitness was at most 0.5.

On to G12C A15G C34A G63C A70C, for which the yeast fitness was 0.641.

Take G12A C49A G51A: the yeast fitness was at most 0.5.

In the case of G12A G18C A42U, the yeast fitness is 0.65.

Turning to G12A U64A, the yeast fitness was found to be 0.849.

Regarding G12A U47C, the yeast fitness stood at 0.905.

Turning to G12A U19G U35C A40U A42G, the yeast fitness is at most 0.5.

For G12C A40C C46U C49A U64A, the yeast fitness is at most 0.5.

For the variant G12C C27U C33G G38C, the yeast fitness is at most 0.5.

Consider G12A G18C, for which the yeast fitness was 0.591.

For G12C C24G C27U A43U A69U, the yeast fitness came out at 0.625.

As to G12A G50C G68C, the yeast fitness came to 0.522.

Turning to G12C C30G C62A, the yeast fitness is at most 0.5.

As to G12C G17C C22A G58A, the yeast fitness is at most 0.5.

Turning to G12C C29U A36U, the yeast fitness is at most 0.5.

As for G12A C46U U53A, the yeast fitness is at most 0.5.

G12C G18C C66U: the yeast fitness is 0.528.

As for G12C A20U A36G C46A U54A G67C, the yeast fitness was at most 0.5.

As for G12A U19A C24U, the yeast fitness was 0.73.

Regarding G12C A42G U47C, the yeast fitness worked out at 0.634.

With G12A G17A C29U, the yeast fitness was at most 0.5.

With G12A U16C C27A, the yeast fitness was at most 0.5.

Consider G12A U28C C31U G52A G56C, for which the yeast fitness is at most 0.5.

G12C G25A A43C: the yeast fitness was 0.639.

As for G12C A15C U19A C34U C49A, the yeast fitness is at most 0.5.

Consider G12A U47C A69U, for which the yeast fitness stood at 0.757.

Regarding G12C C33G C34U A36C A43G G52C C60U, the yeast fitness came to 0.608.

Consider G12C C27G C30A, for which the yeast fitness was at most 0.5.

In the case of G12C C30U C31U, the yeast fitness is 0.611.

G12C C27A C31G G52C: the yeast fitness is at most 0.5.

As for G12A C61A A65U, the yeast fitness is at most 0.5.

Regarding G12A U13C A42U, the yeast fitness turned out to be 0.561.

Consider G12C C24G A37C, for which the yeast fitness is at most 0.5.

For the variant G12C G25A G41C, the yeast fitness turned out to be 0.591.

G12C C27U C62G: the yeast fitness was at most 0.5.

G12C A20U G25A U59A: the yeast fitness was at most 0.5.

Turning to G12A U26A A70U, the yeast fitness was 0.523.

In the case of G12C C33A G51C C62G, the yeast fitness was at most 0.5.

As to G12A G50C C66U, the yeast fitness was at most 0.5.

With G12C C33U G50C A70U, the yeast fitness came out at 0.509.

G12C G18C G58C: the yeast fitness is at most 0.5.

For the variant G12A C66G, the yeast fitness is 0.79.

In the case of G12A C66A, the yeast fitness was 0.654.

Regarding G12A C66U, the yeast fitness was 0.834.

With G12A G23A U35G G58A, the yeast fitness was at most 0.5.

Turning to G12C C34A G44C, the yeast fitness was at most 0.5.

G12A U16A A40G A57C C60A C62U: the yeast fitness turned out to be 0.69.

Take G12C G18C C27A G38C C49G: the yeast fitness is at most 0.5.

Consider G12C A43U U54C, for which the yeast fitness was at most 0.5.

With G12C A45G U47C, the yeast fitness was found to be 0.502.

As for G12A G23A C49U C60U G67A, the yeast fitness was at most 0.5.

Regarding G12A U28G C30U C61A A69U, the yeast fitness was 0.679.

Consider G12C C61G, for which the yeast fitness amounted to 0.635.

Turning to G12C C61U, the yeast fitness was 0.746.

Turning to G12C A15C A20U G41A, the yeast fitness is at most 0.5.

On to G12A G68A, for which the yeast fitness was 0.771.

Take G12A U28G C30U A36C: the yeast fitness is at most 0.5.

Turning to G12C A20U A45U G50A G51A, the yeast fitness was at most 0.5.

Consider G12C C66G A69U, for which the yeast fitness was at most 0.5.

Consider G12A U13A A14G G38C, for which the yeast fitness is at most 0.5.

As for G12A G38A G56C C62A A65C, the yeast fitness was at most 0.5.

With G12C C29A A45U C62U, the yeast fitness is at most 0.5.

G12C: the yeast fitness was 0.98.

G12A U54G A65U G67A: the yeast fitness is at most 0.5.

Consider G12C A69U, for which the yeast fitness turned out to be 0.935.

For the variant G12C A69G, the yeast fitness was determined as 0.82.

Turning to G12C A20C C24A A36C G48C, the yeast fitness is at most 0.5.

Turning to G12C C27G U32C A37G, the yeast fitness is at most 0.5.

For G12C C33G G44C, the yeast fitness came out at 0.572.

Regarding G12A G25A G67A, the yeast fitness is 0.625.

With G12A G18A C31U A70G, the yeast fitness is at most 0.5.

Turning to G12A U19A G52C, the yeast fitness is at most 0.5.

With G12C A20U C31A A65G, the yeast fitness is at most 0.5.

Consider G12C A36C A40U C66U A69U, for which the yeast fitness was at most 0.5.

For the variant G12C C30U, the yeast fitness was determined as 0.694.

With G12C C30A, the yeast fitness worked out at 0.786.

Consider G12C C30G, for which the yeast fitness worked out at 0.666.

With G12A G25A, the yeast fitness worked out at 0.819.

Turning to G12A G18C C62U G63C A70C, the yeast fitness was at most 0.5.

In the case of G12A U28C A37C A43C C49G, the yeast fitness was determined as 0.548.

Take G12A U47G U53A: the yeast fitness is at most 0.5.

On to G12A G25A A65U, for which the yeast fitness was 0.756.

G12A G25A A65G: the yeast fitness came to 0.682.

Turning to G12C G25A U35C, the yeast fitness is 0.552.

Take G12A G48C G67C: the yeast fitness is at most 0.5.

On to G12A G44A, for which the yeast fitness came out at 0.935.

G12A G44C: the yeast fitness was 0.727.

In the case of G12A U28A C55G, the yeast fitness was at most 0.5.

As for G12A U19G U35C A40U G52C U64C, the yeast fitness was at most 0.5.

Consider G12A U19C A42U G48C C55U, for which the yeast fitness came out at 0.593.

Consider G12C C29G U53A, for which the yeast fitness is 0.609.

Turning to G12C C31G C33G U35C, the yeast fitness is 0.515.

As for G12C G23C, the yeast fitness was 0.588.

Regarding G12C C30G A45U C46A, the yeast fitness is 0.608.

With G12C C30U A36C A40U, the yeast fitness is at most 0.5.

As for G12A C46U A65U, the yeast fitness came to 0.998.

In the case of G12C A70C, the yeast fitness came out at 0.833.

For the variant G12C A70G, the yeast fitness amounted to 0.845.

With G12A U13G G23C C24G C29G A36C, the yeast fitness was at most 0.5.

Consider G12C G18C G41A A43G G48A, for which the yeast fitness was at most 0.5.

As to G12C A65U A70U, the yeast fitness is 0.606.

With G12A G17C G25C C29G A36U G39A C46U C55U, the yeast fitness was at most 0.5.

Take G12A C49U C62U: the yeast fitness was 0.68.

On to G12A U26C U47C A57C, for which the yeast fitness was at most 0.5.

Consider G12C A14U A20U G23A G44A A57G A70U, for which the yeast fitness stood at 0.575.

Consider G12C G18A, for which the yeast fitness was 0.823.

G12C A15C A20U G38C G50C: the yeast fitness was at most 0.5.

Turning to G12C A45G A65G, the yeast fitness came out at 0.548.

With G12A U35C A37C C62U A65C, the yeast fitness was at most 0.5.

On to G12A G18C U19C C29U, for which the yeast fitness was at most 0.5.

With G12C A20C C34G U54G, the yeast fitness was at most 0.5.

For the variant G12A U26A, the yeast fitness came to 0.941.

For the variant G12A U26C, the yeast fitness was found to be 0.878.

For G12C A37G U54A A65C, the yeast fitness is at most 0.5.
